Bioassay records as filed in PubChem BioAssay.
In the library only some 1.5% were active in any assay of this set; here they are far more common.
Hep lipid drop: inhibitors of hepatocyte lipid droplet formation, primary screen, imaging, high-throughput imaging, BODIPY stain; AML12 mouse hepatocytes, oleate lipid droplets; inhibition, % at 6.5 µM; 240,000 tested, 0.4% active; AID 1656, 2009;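 active = lipid droplet intensity inhibited by at least 50%, with more than 500 cells counted; inconclusive = wells with under 300 cells, treated as cytotoxic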
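Material – AML12 mouse liver cells · Also added – oleate loading, 100 µM · Compound dosing – 6.5 µM single-point dosing · Times – overnight treatment with compound plus oleate · Measured by – fluorescence imaging, 20x objective, two fields per well · Read-out – percent inhibition of filter-corrected integrated lipid droplet intensity per well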
STAT1 inh: STAT1 signaling inhibitors, primary screen, cell-based, HTS, luciferase reporter; AID 920, 2007; NIH 3T3 STAT1-luciferase reporter, IFN-gamma, luminescence; 200,000 tested, 0.35% active; inhibition, % at 5.5 µM;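 active = inhibition above a set limit, the mean inhibition across all tested compounds plus 3 SD, cut at about 34% in these data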
H9c2 TAG inh: inhibitors of triacylglycerol accumulation, primary screen, cell-based, uHTS, fluorescence, H9c2; H9c2 cells, Nile Red lipid (TAG) fluorescence; cells loaded with 200 µM oleic acid; inhibition, % at 12.5 µM; 230,000 tested, 0.66% active; AID 651582, 2012;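 active = pattern-corrected inhibition of lipid staining of at least 50% with the nuclear-stain viability signal not falling by more than 50%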
PPC-1+TRAIL kill: compounds killing PPC-1 cancer cells with TRAIL present, primary screen, TRAIL potentiator project, ATPLite luminescence, uHTS; PPC-1 cells + TRAIL, ATPLite viability luminescence; cell killing (% activity), % at 4 µM or 5 µM; 220,000 tested, 0.41% active;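 active = cell killing above 50% in the first pass at 4 µM, then a duplicate retest at 5 µM averaging 50% or more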
STAT3 inh: IL-6 driven STAT3 reporter inhibitors, primary screen, U3A cells, luciferase, luminescence, MLSCN library; IL-6 STAT3-luciferase reporter; host cell line lacks STAT1; inhibition, % at 5.5 µM; 190,000 tested, 0.89% active;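 active = inhibition above the mean inhibition across all screened compounds plus 3 SD, cut at about 44% in these data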
Platelet DG rel: inhibitors of platelet dense granule secretion, primary screen, cell-based, MLPCN, human platelets. inhibition, %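 (compounds screened at 7.5 µM in platelet-rich plasma)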. AID 1663, 2009. human platelet-rich plasma, SFLLRN dense granule ATP release, luminescence. 300,000 tested, 0.22% active;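 active = mean replicate score, as percent of positive control, at or above 50; inconclusive = mean below 50 but at least one replicate at or above 50; inactive = mean and every replicate below 50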
A number is an active result; - = inactive; ? = inconclusive; . = no result shown; ! = a repeat was not active.

SMILES	Hep lipid drop	STAT1 inh	H9c2 TAG inh	PPC-1+TRAIL kill	STAT3 inh	Platelet DG rel
COc1cc2c(cc1NC(=O)CN1C(=O)NC3(CCc4ccccc43)C1=O)oc1ccccc12 (stereo unspecified)	.	-	55	-	-	-
COCCOC(=O)N1CCCCC1c1cc(C(=O)NCc2ccc(Cl)c(Cl)c2)no1 (stereo unspecified)	.	.	-	.	.	.
CCOC(=O)c1[nH]c(C)c(C(=O)N2CCc3ccccc32)c1C	.	-	56	-	-	-
CN(C(=O)c1cccc(NC(=O)Cc2cccc(NC(=O)C3CCCN(C(=O)C4CCCCC4)C3)c2)c1)C1CC1 (stereo unspecified)	.	.	-	.	.	.
CC(C)S(=O)(=O)c1csc(C(=O)Nc2ccc(F)cc2)c1N	-	.	-	-	.	57.1
COc1cc(C(=O)Nc2nc(-c3ccc(C)cc3)cs2)ccc1OCC(=O)N1CCOCC1	88	-	.	-	-	-
CCOC(=O)Cc1ccc2sc(-c3ccccc3)nc2c1	-	-	-	-	-	55
COc1ccccc1OCC(=O)Nc1ccc(S(=O)(=O)N2CCCCCC2)cc1	.	-	.	-	-	-
O=S(=O)(c1ccc(Cl)cc1)N1CCC(O)(CN2CCN(Cc3ccccc3)CC2)CC1	-	-	-	-	-	-
O=C(C[C@@H]1C/C=C/CC[C@@H](Cc2ccc(F)cc2)C(=O)OC[C@H](Cc2ccccc2)NC1=O)N[C@H](CO)Cc1ccccc1	.	.	-	.	.	.
Clc1c(CSc2nc3ccccc3o2)nc2sccn12	-	-	.	-	-	-
Cc1cn(-c2cc(C(=O)Nc3ccc(C)c(NC(=O)C(=O)c4c[nH]c5ccccc45)c3)cc(C(F)(F)F)c2)cn1	-	.	124!	-	.	-
Nc1c(Cl)ncnc1N/N=C/c1ccc2ccccc2n1	-	-	-	62	-	.
CCCn1c(C)cc(C(=O)COc2ccc(C)nc2[N+](=O)[O-])c1C	-	-	.	-	-	-
O=C(C[C@H]1C(=O)N(Cc2ccccc2)C[C@@H]1Cc1ccccc1)Nc1ccc(Br)cc1	.	.	-	.	.	.
CSc1ccccc1NC(=O)C1(C)CCN1C(=O)Cc1ccc(-c2ccccc2)cc1 (stereo unspecified)	.	.	-	.	.	.
CCCCCC(=O)N1C[C@@H](n2cc(COC(=O)c3ccccc3)nn2)[C@H](O)C[C@@H]1c1ccc(C)cc1	.	.	-	.	.	.
O=[N+]([O-])c1cc(/C=N/Nc2nc3ccccc3[nH]2)c(O)cc1O	-	-	.	53	-	-
Cc1[nH]n(-c2ccccc2)c(=O)c1/C=N\NC(=O)C1COc2ccccc2O1 (stereo unspecified)	-	-	.	72	-	-
Cc1ccn2c(c1)nc(=S)n2C(=O)c1ccco1	-	-	.	71	-	-
Cc1c(C#N)c(NC(=O)CCl)n(Cc2ccc(F)cc2)c1C	-	34	-	-	-	-
COCCn1c(SCC(=O)Nc2nnc(C)s2)nnc1-c1ccoc1C	-	-	-	-	-	-
CCn1c2c(c(=N)c3c1CCC3)CCC2	-	-	.	-	-	-
CC1=CC(C)(C)Nc2ccc(OC(=O)CCN3C(=O)c4ccccc4C3=O)cc21	-	-	54	-	-	-
Cc1cccnc1NC(=O)Cn1nc(-c2ccccc2)oc1=S	-	-	.	64	-	-
SMILES	Hep lipid drop	STAT1 inh	H9c2 TAG inh	PPC-1+TRAIL kill	STAT3 inh	Platelet DG rel
COc1ccc(C(=O)Nn2c(SCC(=O)N3CCC(C)CC3)nc3ccccc3c2=O)cc1	.	64	.	-	88	-
O=C(COC(=O)c1n[nH]c2ccccc12)NCCc1ccccc1	.	.	-	.	.	.
C[C@]12CCC[C@H](O1)c1c(cc3c(c1O)C(=O)c1c(O)cc(O)cc1C3=O)O2	.	.	.	.	.	-
O=c1c(Cl)c(Cl)cnn1Cc1nnc(-c2ccc(Cl)cc2)o1	-	-	61	-	-	-
O=C1c2ccc3c4c(ccc(c24)C(=O)N1CCCCO)C(=O)N(CCCCO)C3=O	-	-	73	-	-	-
O=C(Nc1nccs1)c1cc(S(=O)(=O)N2CCOCC2)ccc1Cl	-	.	-	60	.	-
CN(CCCn1ccc(NC(=O)OCc2ccccc2)nc1=O)CCc1ccccn1	.	.	-	.	.	.
O=C(Nc1cccc(C(=O)O)c1)/C(=C\c1ccccc1)NC(=O)c1ccco1	.	.	-	.	.	.
CC(=O)Nc1ccc(Sc2ccc([N+](=O)[O-])o2)cc1	.	.	63	.	.	.
Cc1nn(-c2ccccc2)c(C)c1/C=N/NC(=O)c1cc(-c2ccccc2)n[nH]1	?	-	55.8	-	-	-
Cc1cccc(C(=O)OCC(=O)NCc2ccc(Cl)cc2)c1	.	.	-	.	.	.
Cc1cccc(C(O)c2cnc(C)n2Cc2ccccc2)c1 (stereo unspecified)	.	.	-	.	.	.
CCCCS(=O)(=O)/C=C\C=C/S(=O)(=O)CCCC	-	-	88	-	-	-
C[C@@H]1CN([C@@H](C)CO)C(=O)c2cc(Br)cnc2O[C@H]1CN(C)C(=O)c1ccccc1F	.	.	-	.	.	.
CSc1ccc(CN2C(=O)C(F)(F)Oc3c(C(C)=O)cccc32)cc1	.	.	-	.	.	.
CCOC(=O)N1CCN(C(=O)CCCN2C(=O)CSc3nc(C)cc(C)c32)CC1	-	-	.	-	-	53
Cc1cc(C)nc(Nc2cccc(C(F)(F)F)c2)n1	-	.	-	.	.	-
COc1ccc(-c2c(C#N)c(N)nc(Sc3ccc(Cl)cc3)c2C#N)cc1	-	.	54	-	.	-
O=C1C(Cl)=C(N2CCC(C(=O)O)CC2)C(=O)c2ccccc21	.	.	-	-	.	-
CN1C(=CC=C2C=C(I)C(=O)C(I)=C2)C(C)(C)c2ccccc21	-	.	-	50.2	.	.
COc1cccc(OCc2cc(/C=N/Nc3ccc(C(=O)O)cc3)ccc2OC)c1	-	.	-	-	.	65
Cc1[nH]c(=O)[nH]c(=O)c1/C=N/NC(=O)CCNC(=O)OC(C)(C)C	-	.	-	-	.	77
Cc1ccnc(NS(=O)(=O)c2ccc(NC(=O)c3cccc(Cl)c3)cc2)n1	.	.	-	.	.	.
COc1cccc(OCCNC(=O)c2cccc(OC)c2)c1	-	-	.	-	-	53
O=C(NCc1ccccc1)c1cc(C2COCCN2S(=O)(=O)c2cccs2)on1 (stereo unspecified)	.	.	-	.	.	.
